Key:
[1] = biological target: T1, S100B (Homo sapiens, UniProt P04271); test: ITC titration of TRTK12 peptides with S100B; assay type: binding
T1 sequence (P04271 2-92 limits assumed): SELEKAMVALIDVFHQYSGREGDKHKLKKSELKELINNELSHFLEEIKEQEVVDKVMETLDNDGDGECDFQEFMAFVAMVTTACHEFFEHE

[2] = biological target: T1, S100B; test: Acrylamide dynamic quenching of peptide Trp in S100B complex; assay type: binding; details: Stern-Volmer constant
Outline: (§1)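 Trp quenching was run on 4–8 μM peptide with or without saturating S100 protein, in binding buffer (20 mM Tris, 0.2 mM EDTA, 1 mM TCEP, pH 7.5) containing 5 mM CaCl2 or 5 mM EDTA. Acrylamide was titrated to about 0.6 M final. Intensities were dilution-corrected, fitted to a modified Stern-Volmer equation with a static term, and averages reported.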

[3] = biological target: T2, S100A2 (Homo sapiens, UniProt P29034); test: ITC titration of TRTK12 peptides with S100A2; details: heat capacity change upon binding, slope of ΔHcal vs temperature
T2 sequence (P29034 whole entry): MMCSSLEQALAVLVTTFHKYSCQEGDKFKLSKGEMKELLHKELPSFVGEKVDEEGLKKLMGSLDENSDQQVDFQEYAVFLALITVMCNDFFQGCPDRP

[4] = biological target: T2, S100A2; test: Acrylamide dynamic quenching of peptide Trp in S100A2 complex; assay type: binding; details: Stern-Volmer constant
Outline: as §1

[5] = biological target: T3, S100P (Homo sapiens, UniProt P25815); test: ITC titration of TRTK12 peptides with S100P; assay type: binding; details: for ΔCp, exp: heat capacity change upon binding, slope of ΔHcal vs temperature, ITC
T3 sequence (P25815 1-95): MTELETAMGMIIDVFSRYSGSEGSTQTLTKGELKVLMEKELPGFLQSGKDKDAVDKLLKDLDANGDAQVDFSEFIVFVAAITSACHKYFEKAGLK

[6] = biological target: T3, S100P; test: Steady-state emission fluorescence titration with S100P; assay type: binding; details: Trp emission
[7] = ITC fit, Equation 1, 5 mM CaCl2

Structure (SMILES)	stoichiometry n (peptides per S100B dimer) [1, 7]	S100B+Peptide KSV ([2]; saturating S100B, 5 mM CaCl2) [M⁻¹]	ΔCp, exp [3] [kJ·mol^−1·K^−1]	S100A2+Peptide KSV ([4]; 5 mM CaCl2) [M⁻¹]	stoichiometry n (peptides per S100P dimer) [5, 7]	ΔCp, exp [5] [kJ·mol^−1·K^−1]	S100B+Peptide KSV ([2]; in the presence of 150mM NaCl)	S100A2+Peptide KSV ([4]; in the presence of 150mM NaCl)	changes in the emission fluorescence intensity of the tryptophan upon peptide binding or dissociation [6]	Kd [1] [nM]
CC[C@H](C)[C@H](NC(=O)[C@H](CCCCN)NC(=O)[C@@H](NC(=O)[C@H](CCCNC(=N)N)NC(=O)[C@@H](NC(C)=O)[C@@H](C)O)[C@@H](C)O)C(=O)N[C@@H](C)C(=O)N[C@@H](Cc1c[nH]c2ccccc12)C(=O)N[C@@H](CC(N)=O)C(=O)N[C@@H](CCCCN)C(=O)N[C@H](C(=O)N[C@@H](CC(C)C)C(=O)N[C@@H](CO)C(N)=O)[C@@H](C)CC [TRTKM6]			−0.7 ± 0.1			−0.9 ± 0.1	3.7 ± 0.1 ^a M^−1	4.7 ± 0.1 ^a M^−1	no observable changes	
CC[C@H](C)[C@H](NC(=O)[C@H](CCCCN)NC(=O)[C@H](CC(N)=O)NC(=O)[C@H](Cc1c[nH]c2ccccc12)NC(=O)[C@H](CC(=O)O)NC(=O)[C@H](C)NC(=O)[C@H](CCCCN)NC(=O)[C@@H](NC(=O)[C@H](CCCNC(=N)N)NC(=O)[C@@H](NC(C)=O)[C@@H](C)O)[C@@H](C)O)C(=O)N[C@@H](CC(C)C)C(=O)N[C@@H](CO)C(N)=O [TRTKM5]		2.8 ± 0.1	−0.9 ± 0.1	8.9 ± 0.2		−1.2 ± 0.1			no observable changes	
CC[C@H](C)[C@H](NC(=O)[C@H](C)NC(=O)[C@H](CC(N)=O)NC(=O)[C@H](Cc1c[nH]c2ccccc12)NC(=O)[C@H](CC(=O)O)NC(=O)[C@@H](NC(=O)[C@H](CCCCN)NC(=O)[C@@H](NC(=O)[C@H](CCCNC(=N)N)NC(=O)[C@@H](NC(C)=O)[C@@H](C)O)[C@@H](C)O)[C@@H](C)CC)C(=O)N[C@@H](CC(C)C)C(=O)N[C@@H](CO)C(N)=O [TRTKM9]		7.2 ± 0.2	−0.4 ± 0.1	6.1 ± 1.1		−1.0 ± 0.1			no observable changes	1700 ± 100
CC[C@H](C)[C@H](NC(=O)[C@H](CCCCN)NC(=O)[C@H](CC(N)=O)NC(=O)[C@H](Cc1c[nH]c2ccccc12)NC(=O)[C@H](CC(=O)O)NC(=O)[C@@H](NC(=O)[C@H](CCCCN)NC(=O)[C@@H](NC(=O)[C@H](CCCNC(=N)N)NC(=O)[C@H](C)NC(C)=O)[C@@H](C)O)[C@@H](C)CC)C(=O)N[C@@H](CC(C)C)C(=O)N[C@@H](CO)C(N)=O [TRTKM1]		2.4 ± 0.1	−0.8 ± 0.1	4.3 ± 0.2		−0.9 ± 0.1				

Other lines, results leading:

stoichiometry n (peptides per S100B dimer) [1, 7]	S100B+Peptide KSV ([2]; saturating S100B, 5 mM CaCl2) [M⁻¹]	ΔCp, exp [3] [kJ·mol^−1·K^−1]	S100A2+Peptide KSV ([4]; 5 mM CaCl2) [M⁻¹]	stoichiometry n (peptides per S100P dimer) [5, 7]	ΔCp, exp [5] [kJ·mol^−1·K^−1]	S100B+Peptide KSV ([2]; in the presence of 150mM NaCl)	S100A2+Peptide KSV ([4]; in the presence of 150mM NaCl)	changes in the emission fluorescence intensity of the tryptophan upon peptide binding or dissociation [6]	Kd [1] [nM]	Structure (SMILES)
1	7.2 ± 0.1	−1.6 ± 0.1	8.7 ± 0.2	1	−1.8 ± 0.1					CC[C@H](C)[C@H](NC(=O)[C@H](CCCCN)NC(=O)[C@H](CC(N)=O)NC(=O)[C@H](Cc1c[nH]c2ccccc12)NC(=O)[C@H](CC(=O)O)NC(=O)[C@@H](NC(=O)[C@H](CCCCN)NC(=O)[C@@H](NC(=O)[C@H](CCCNC(=N)N)NC(=O)[C@@H](NC(C)=O)[C@@H](C)O)[C@@H](C)O)[C@@H](C)CC)C(=O)N[C@@H](C)C(=O)N[C@@H](CO)C(N)=O [TRTKM11]
	7.5 ± 0.1				−1.3 ± 0.1					CC[C@H](C)[C@H](NC(=O)[C@H](CCCCN)NC(=O)[C@@H](NC(=O)[C@H](CCCNC(=N)N)NC(=O)[C@@H](NC(C)=O)[C@@H](C)O)[C@@H](C)O)C(=O)N[C@@H](CC(=O)O)C(=O)N[C@@H](Cc1c[nH]c2ccccc12)C(=O)N[C@@H](CC(N)=O)C(=O)N[C@@H](CCCCN)C(=O)N[C@@H](C)C(=O)N[C@@H](CC(C)C)C(=O)N[C@@H](CO)C(N)=O [TRTKM10]
